Test results: ChEMBL document CHEMBL2146359, “HCV NS5A replication complex inhibitors. Part 2: investigation of stilbene prolinamides” (Bioorg Med Chem Lett, 2012)

Experiments:
[1] = Cytotoxicity against human HuH7 cells after 72 hrs by Alamar Blue assay; type: cell-based; details: Huh-7 cells
Hepatitis C virus = experiment: Antiviral activity against HCV genotype 1b infected in human Huh7 cells assessed as inhibition of viral replication by FRET assay; type: functional, organism-based, Hepacivirus hominis; details: Huh-7
Outline: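 Replicon potency values are the means of at least two experiments.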

[2] = system: Bovine viral diarrhea virus 1; experiment: Antiviral activity against BVDV1; type: functional, organism-based; details: Bovine viral diarrhea virus isolates and strains

SMILES: N[C@H]1C[C@@H](C(=O)Nc2ccc(/C=C/c3ccc(NC(=O)[C@@H]4C[C@H](N)CN4C(=O)OCc4ccccc4)cc3)cc2)N(C(=O)OCc2ccccc2)C1
- CC50 at 72 h [1]: > 10 µM
- EC50 (Hepatitis C virus): 1.29 µM
- EC50 [2]: > 10 µM

SMILES: Nc1ccc(/C=C/c2ccc(NC(=O)[C@@H]3CCCN3C(=O)Cc3ccccc3)cc2)cc1
- CC50 at 72 h [1]: > 10 µM
- EC50 (Hepatitis C virus): > 10 µM
- EC50 [2]: > 10 µM

SMILES: CC(=O)N1CCC[C@H]1C(=O)Nc1ccc(/C=C/c2ccc(NC(=O)[C@@H]3CCCN3C(C)=O)cc2)cc1
- CC50 at 72 h [1]: > 10 µM
- EC50 (Hepatitis C virus): 2.38 µM
- EC50 [2]: > 10 µM

SMILES: Cc1nc2ccccn2c1C(=O)N1CCC[C@H]1C(=O)Nc1ccc(/C=C/c2ccc(NC(=O)[C@@H]3CCCN3C(=O)c3c(C)nc4ccccn34)cc2)cc1
- CC50 at 72 h [1]: > 10 µM
- EC50 (Hepatitis C virus): 0.0868 µM
- EC50 [2]: > 10 µM

SMILES: O=C(Nc1ccc(/C=C/c2ccc(NC(=O)[C@@H]3[C@H]4CCC[C@H]4CN3C(=O)OCc3ccccc3)cc2)cc1)[C@@H]1[C@H]2CCC[C@H]2CN1C(=O)OCc1ccccc1
- CC50 at 72 h [1]: > 10 µM
- EC50 (Hepatitis C virus): 0.12 µM
- EC50 [2]: > 10 µM

SMILES: CCO[C@H]1C[C@@H](C(=O)Nc2ccc(/C=C/c3ccc(NC(=O)[C@@H]4C[C@H](OCC)CN4C(=O)OCc4ccccc4)cc3)cc2)N(C(=O)OCc2ccccc2)C1
- CC50 at 72 h [1]: > 10 µM
- EC50 (Hepatitis C virus): 0.015 µM
- EC50 [2]: > 10 µM

SMILES: O=C(Nc1ccc(/C=C/c2ccc(NC(=O)[C@@H]3CCCN3C(=O)C3Cc4ccccc4O3)cc2)cc1)[C@@H]1CCCN1C(=O)C1Cc2ccccc2O1 (stereo partly specified)
- CC50 at 72 h [1]: > 10 µM
- EC50 (Hepatitis C virus): 0.011 µM
- EC50 [2]: > 10 µM

SMILES: O=C(Nc1ccc(/C=C/c2ccc(NC(=O)[C@@H]3CCN3C(=O)OCc3ccccc3)cc2)cc1)[C@@H]1CCN1C(=O)OCc1ccccc1
- CC50 at 72 h [1]: > 10 µM
- EC50 (Hepatitis C virus): 0.058 µM
- EC50 [2]: > 10 µM

SMILES: CC(C)(C)NC(=O)O[C@@H]1C[C@@H](C(=O)Nc2ccc(/C=C/c3ccc(NC(=O)[C@@H]4C[C@@H](OC(=O)NC(C)(C)C)CN4C(=O)OCc4ccccc4)cc3)cc2)N(C(=O)OCc2ccccc2)C1
- CC50 at 72 h [1]: > 10 µM
- EC50 (Hepatitis C virus): > 10 µM
- EC50 [2]: > 10 µM

SMILES: O=C(Nc1ccc(/C=C/c2ccc(NC(=O)[C@@H]3CCCN3C(=O)Cc3ccccc3)cc2)cc1)[C@@H]1CCCN1C(=O)Cc1ccccc1
- CC50 at 72 h [1]: > 10 µM
- EC50 [2]: > 10 µM

SMILES: O=C(Nc1ccc(/C=C/c2ccc(NC(=O)[C@@H]3Cc4ccccc4N3C(=O)OCc3ccccc3)cc2)cc1)[C@@H]1Cc2ccccc2N1C(=O)OCc1ccccc1
- CC50 at 72 h [1]: > 10 µM
- EC50 (Hepatitis C virus): 0.0669 µM
- EC50 [2]: > 10 µM

SMILES: Cc1nc2sccn2c1C(=O)N1CCC[C@H]1C(=O)Nc1ccc(/C=C/c2ccc(NC(=O)[C@@H]3CCCN3C(=O)c3c(C)nc4sccn34)cc2)cc1
- CC50 at 72 h [1]: > 10 µM
- EC50 (Hepatitis C virus): 0.0579 µM
- EC50 [2]: > 10 µM

SMILES: C[C@H](NC(=O)Cc1ccccc1)C(=O)Nc1ccc(/C=C/c2ccc(NC(=O)[C@@H]3CCCN3C(=O)Cc3ccccc3)cc2)cc1
- CC50 at 72 h [1]: > 10 µM
- EC50 (Hepatitis C virus): 0.00257 µM
- EC50 [2]: > 10 µM

SMILES: O=C(Nc1ccc(/C=C/c2ccc(NC(=O)[C@@H]3CCCN3C(=O)Cc3ccccn3)cc2)cc1)[C@@H]1CCCN1C(=O)Cc1ccccn1
- CC50 at 72 h [1]: > 10 µM
- EC50 (Hepatitis C virus): 0.00222 µM
- EC50 [2]: > 10 µM

SMILES: O=C(Nc1ccc(/C=C/c2ccc(NC(=O)[C@@H]3CCCN3C(=O)Cc3c[nH]cn3)cc2)cc1)[C@@H]1CCCN1C(=O)Cc1c[nH]cn1
- CC50 at 72 h [1]: > 10 µM
- EC50 (Hepatitis C virus): 1 µM
- EC50 [2]: > 10 µM

SMILES: O=C(Nc1ccc(/C=C/c2ccc(NC(=O)[C@@H]3CCCN3C(=O)Cc3cccs3)cc2)cc1)[C@@H]1CCCN1C(=O)Cc1cccs1
- CC50 at 72 h [1]: > 10 µM
- EC50 (Hepatitis C virus): 0.00128 µM
- EC50 [2]: > 10 µM

SMILES: Cn1cnc(CC(=O)N2CCC[C@H]2C(=O)Nc2ccc(/C=C/c3ccc(NC(=O)[C@@H]4CCCN4C(=O)Cc4cn(C)cn4)cc3)cc2)c1
- CC50 at 72 h [1]: > 10 µM
- EC50 (Hepatitis C virus): 0.0867 µM
- EC50 [2]: > 10 µM

SMILES: O=C(Nc1ccc(/C=C/c2ccc(NC(=O)[C@@H]3CCCN3C(=O)c3cccc4ccccc34)cc2)cc1)[C@@H]1CCCN1C(=O)c1cccc2ccccc12
- CC50 at 72 h [1]: > 10 µM
- EC50 (Hepatitis C virus): 1.63 µM
- EC50 [2]: > 10 µM

SMILES: CC(=O)Nc1ccc(/C=C/c2ccc(NC(=O)[C@@H]3CCCN3C(=O)Cc3ccccc3)cc2)cc1
- CC50 at 72 h [1]: > 10 µM
- EC50 (Hepatitis C virus): 1.64 µM
- EC50 [2]: > 10 µM

SMILES: CC(C)(C)O[C@H]1C[C@@H](C(=O)Nc2ccc(/C=C/c3ccc(NC(=O)[C@@H]4C[C@H](OC(C)(C)C)CN4C(=O)OCc4ccccc4)cc3)cc2)N(C(=O)OCc2ccccc2)C1
- CC50 at 72 h [1]: > 10 µM
- EC50 (Hepatitis C virus): 0.35 µM
- EC50 [2]: > 10 µM

SMILES: O=C(Nc1ccc(/C=C/c2ccc(NC(=O)[C@@H]3CCCN3C(=O)Cc3ccccc3)cc2)cc1)[C@@H]1CCCN1
- CC50 at 72 h [1]: > 10 µM
- EC50 (Hepatitis C virus): 1.39 µM
- EC50 [2]: > 10 µM

SMILES: O=C(Nc1ccc(/C=C/c2ccc(NC(=O)[C@@H]3CCCN3C(=O)c3ccc4ccccc4c3)cc2)cc1)[C@@H]1CCCN1C(=O)c1ccc2ccccc2c1
- CC50 at 72 h [1]: > 10 µM
- EC50 (Hepatitis C virus): 10 µM
- EC50 [2]: > 10 µM

SMILES: CO[C@@H]1C[C@@H](C(=O)Nc2ccc(/C=C/c3ccc(NC(=O)[C@@H]4C[C@@H](OC)CN4C(=O)OCc4ccccc4)cc3)cc2)N(C(=O)OCc2ccccc2)C1
- CC50 at 72 h [1]: > 10 µM
- EC50 (Hepatitis C virus): < 0.005 µM
- EC50 [2]: > 10 µM

SMILES: O=C(Cc1ccccc1)NCC(=O)Nc1ccc(/C=C/c2ccc(NC(=O)[C@@H]3CCCN3C(=O)Cc3ccccc3)cc2)cc1
- CC50 at 72 h [1]: > 10 µM
- EC50 (Hepatitis C virus): 0.768 µM
- EC50 [2]: > 10 µM

SMILES: CCO[C@@H]1C[C@@H](C(=O)Nc2ccc(/C=C/c3ccc(NC(=O)[C@@H]4C[C@@H](OCC)CN4C(=O)OCc4ccccc4)cc3)cc2)N(C(=O)OCc2ccccc2)C1
- CC50 at 72 h [1]: > 10 µM
- EC50 (Hepatitis C virus): 0.038 µM
- EC50 [2]: > 10 µM

SMILES: O=C(Nc1ccc(/C=C/c2ccc(NC(=O)[C@@H]3CCCCN3C(=O)OCc3ccccc3)cc2)cc1)[C@@H]1CCCCN1C(=O)OCc1ccccc1
- CC50 at 72 h [1]: > 10 µM
- EC50 (Hepatitis C virus): 0.0627 µM
- EC50 [2]: > 10 µM

SMILES: O=C(Nc1ccc(/C=C/c2ccc(NC(=O)[C@@H]3CCCN3C(=O)c3ccc4occc4c3)cc2)cc1)[C@@H]1CCCN1C(=O)c1ccc2occc2c1
- CC50 at 72 h [1]: > 10 µM
- EC50 (Hepatitis C virus): 0.056 µM
- EC50 [2]: > 10 µM

SMILES: O=C(Nc1ccc(/C=C/c2ccc(NC(=O)[C@@H]3CCCN3C(=O)c3c[nH]c4ccccc34)cc2)cc1)[C@@H]1CCCN1C(=O)c1c[nH]c2ccccc12
- CC50 at 72 h [1]: > 10 µM
- EC50 (Hepatitis C virus): 0.111 µM
- EC50 [2]: > 10 µM

SMILES: O=C(Nc1ccc(/C=C/c2ccc(NC(=O)[C@@H]3C4CC4CN3C(=O)OCc3ccccc3)cc2)cc1)[C@@H]1C2CC2CN1C(=O)OCc1ccccc1 (stereo partly specified)
- CC50 at 72 h [1]: > 10 µM
- EC50 (Hepatitis C virus): 0.089 µM
- EC50 [2]: > 10 µM

SMILES: CC(=O)N[C@@H](C)C(=O)Nc1ccc(/C=C/c2ccc(NC(=O)[C@@H]3CCCN3C(=O)Cc3ccccc3)cc2)cc1
- CC50 at 72 h [1]: > 10 µM
- EC50 (Hepatitis C virus): 0.153 µM
- EC50 [2]: > 10 µM

SMILES: C[C@@H](C(=O)Nc1ccc(/C=C/c2ccc(NC(=O)[C@H](C)N(C)C(=O)OCc3ccccc3)cc2)cc1)N(C)C(=O)OCc1ccccc1
- CC50 at 72 h [1]: > 10 µM
- EC50 (Hepatitis C virus): 0.0731 µM
- EC50 [2]: > 10 µM

SMILES: Cc1cc(CC(=O)N2CCC[C@H]2C(=O)Nc2ccc(/C=C/c3ccc(NC(=O)[C@@H]4CCCN4C(=O)Cc4cc(C)no4)cc3)cc2)on1
- CC50 at 72 h [1]: > 10 µM
- EC50 (Hepatitis C virus): 0.0762 µM
- EC50 [2]: > 10 µM

SMILES: C[C@H](NC(=O)OCc1ccccc1)C(=O)Nc1ccc(/C=C/c2ccc(NC(=O)[C@H](C)NC(=O)OCc3ccccc3)cc2)cc1
- CC50 at 72 h [1]: > 10 µM
- EC50 (Hepatitis C virus): 3.21 µM
- EC50 [2]: > 10 µM

SMILES: C[C@@H](C(=O)N1CCC[C@H]1C(=O)Nc1ccc(/C=C/c2ccc(NC(=O)[C@@H]3CCCN3C(=O)[C@H](C)c3ccccc3)cc2)cc1)c1ccccc1
- CC50 at 72 h [1]: > 10 µM
- EC50 (Hepatitis C virus): < 0.005 µM
- EC50 [2]: > 10 µM

SMILES: Cn1cccc1CC(=O)N1CCC[C@H]1C(=O)Nc1ccc(/C=C/c2ccc(NC(=O)[C@@H]3CCCN3C(=O)Cc3cccn3C)cc2)cc1
- CC50 at 72 h [1]: > 10 µM
- EC50 (Hepatitis C virus): 0.0102 µM
- EC50 [2]: > 10 µM

SMILES: CN(C)[C@H]1C[C@@H](C(=O)Nc2ccc(/C=C/c3ccc(NC(=O)[C@@H]4C[C@H](N(C)C)CN4C(=O)OCc4ccccc4)cc3)cc2)N(C(=O)OCc2ccccc2)C1
- CC50 at 72 h [1]: > 10 µM
- EC50 (Hepatitis C virus): 0.01 µM
- EC50 [2]: > 10 µM

SMILES: O=C(Nc1ccc(/C=C/c2ccc(NC(=O)[C@@H]3COCN3C(=O)OCc3ccccc3)cc2)cc1)[C@@H]1COCN1C(=O)OCc1ccccc1
- CC50 at 72 h [1]: > 10 µM
- EC50 (Hepatitis C virus): 0.00614 µM
- EC50 [2]: > 10 µM

SMILES: C[C@H](C(=O)N1CCC[C@H]1C(=O)Nc1ccc(/C=C/c2ccc(NC(=O)[C@@H]3CCCN3C(=O)[C@@H](C)c3ccccc3)cc2)cc1)c1ccccc1
- CC50 at 72 h [1]: > 10 µM
- EC50 (Hepatitis C virus): 0.005 µM
- EC50 [2]: > 10 µM

SMILES: O=C(Nc1ccc(/C=C/c2ccc(NC(=O)[C@@H]3CCCN3C(=O)Cc3ccncc3)cc2)cc1)[C@@H]1CCCN1C(=O)Cc1ccncc1
- CC50 at 72 h [1]: > 10 µM
- EC50 (Hepatitis C virus): 0.172 µM
- EC50 [2]: > 10 µM
